# Measured values reported in ChEMBL document CHEMBL3745692, “Novel iodoacetamido benzoheterocyclic derivatives with potent antileukemic activity are inhibitors of STAT5 phosphorylation” (Eur J Med Chem, 2016).
# What was measured:
# [1] = tested on: K562; assay: Antiproliferative activity against human K562 cells after 48 hrs by trypan blue dye exclusion assay; type: functional, cell-based; details: K562, 48 h
# [2] = tested on: K562; assay: Induction of apoptosis in human K562 cells after 48 hrs by annexinV and propidium iodide staining based flow cytometry; type: functional, cell-based; details: K562, 48 h
# Method in brief: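 After 48 h drug exposure, 1×10^6 cells were washed in PBS and spun at 200×g for 5 min. They were stained with FITC-annexin V plus propidium iodide for 15 min at 20 °C and annexin V-positive cells counted by flow cytometry. Apoptosis was also scored morphologically with acridine orange/ethidium bromide, counting at least 300 cells. AC50 is the concentration inducing apoptosis in 50% of cells; mean ± SE from two to three experiments.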
# [3] = target: T1, Signal transducer and activator of transcription 5A (Homo sapiens) (UniProt P42229); assay: Inhibition of STAT5 phosphorylation in human K562 cells at 2 uM after 24 hrs by flow cytometry (reference value: 315.56); type: cell-based
# T1 sequence (whole entry): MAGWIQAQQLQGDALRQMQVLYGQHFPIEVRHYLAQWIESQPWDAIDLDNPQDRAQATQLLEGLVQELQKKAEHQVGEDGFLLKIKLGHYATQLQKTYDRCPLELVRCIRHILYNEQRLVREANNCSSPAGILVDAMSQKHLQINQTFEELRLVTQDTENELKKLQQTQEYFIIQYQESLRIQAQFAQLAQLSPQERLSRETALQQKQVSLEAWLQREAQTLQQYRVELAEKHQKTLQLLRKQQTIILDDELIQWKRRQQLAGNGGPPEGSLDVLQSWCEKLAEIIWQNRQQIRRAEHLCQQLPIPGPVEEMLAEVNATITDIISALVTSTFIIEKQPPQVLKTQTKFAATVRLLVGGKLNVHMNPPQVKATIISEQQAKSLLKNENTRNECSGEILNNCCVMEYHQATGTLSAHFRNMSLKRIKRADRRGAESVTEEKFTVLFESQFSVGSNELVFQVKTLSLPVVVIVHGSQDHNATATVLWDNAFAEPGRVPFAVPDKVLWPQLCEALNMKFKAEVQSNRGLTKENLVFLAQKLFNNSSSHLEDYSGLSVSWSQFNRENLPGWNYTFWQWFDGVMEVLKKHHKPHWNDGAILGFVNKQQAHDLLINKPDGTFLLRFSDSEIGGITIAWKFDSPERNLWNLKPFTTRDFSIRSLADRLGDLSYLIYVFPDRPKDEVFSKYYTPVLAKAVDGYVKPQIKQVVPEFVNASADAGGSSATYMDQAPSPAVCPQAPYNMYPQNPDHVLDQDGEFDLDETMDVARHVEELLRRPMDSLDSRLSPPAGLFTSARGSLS
# Method in brief: (§1)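 After 24 h exposure, about 1×10^6 K562 cells were PBS-washed and fixed/permeabilised for 20 min at 4 °C. They were then stained for 30 min at 4 °C with PE-conjugated anti-pSTAT5 monoclonal antibody, with an isotype antibody as control. Median fluorescence was read by flow cytometry and compared with untreated cells stained for pSTAT5.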
# [4] = target: T1, Signal transducer and activator of transcription 5A (Homo sapiens); assay: Inhibition of STAT5 phosphorylation in human K562 cells at 2 uM after 24 hrs by flow cytometry relative to control; type: cell-based
# Method in brief: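 K562 cells were exposed for 24 h. About 1×10^6 cells were fixed and permeabilized for 20 min at 4 °C, then stained for 30 min at 4 °C with PE-conjugated anti-pSTAT5 monoclonal antibody; an isotype IgG1 antibody served as the background control. Median fluorescence was read by flow cytometry and compared with untreated cells stained for pSTAT5.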
# [5] = tested on: K562; assay: Cell cycle arrest in human K562 cells assessed as accumulation at G1 phase at 2 uM for 24 hrs by propidium iodide staining based flow cytometry (reference value: 39.27%); type: functional
# Method in brief: (§2)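 K562 cells were exposed to compound for 24 h. They were then washed in ice-cold PBS and resuspended at 1×10^6/mL in a hypotonic solution of propidium iodide 50 µg/mL in 0.1% sodium citrate with 0.03% NP-40. After 30 min, DNA content was read by flow cytometry as single-parameter histograms and cell cycle phase distribution (%) was modelled.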
# [6] = tested on: K562; assay: Cell cycle arrest in human K562 cells assessed as accumulation at S-phase at 2 uM for 24 hrs by propidium iodide staining based flow cytometry (reference value: 47.84%); type: functional; method in brief: as §2
# [7] = tested on: K562; assay: Cell cycle arrest in human K562 cells assessed as accumulation at G2M-phase at 2 uM for 24 hrs by propidium iodide staining based flow cytometry (reference value: 12.89%); type: functional; method in brief: as §2
# [8] = target: T1, Signal transducer and activator of transcription 5A (Homo sapiens); assay: Inhibition of STAT5 phosphorylation in human K562 cells at 3 uM after 24 hrs by flow cytometry (reference value: 315.56); type: cell-based; method in brief: as §1
# [9] = tested on: K562; assay: Cell cycle arrest in human K562 cells assessed as accumulation at G1 phase at 3 uM for 24 hrs by propidium iodide staining based flow cytometry (reference value: 39.27%); type: functional
# Method in brief: (§3)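 K562 cells in RPMI 1640 with 10% FCS, penicillin/streptomycin and L-glutamine, 5% CO2, 37 °C; exposed 24 h. Cells washed in ice-cold PBS, resuspended at 1×10^6/mL in hypotonic solution of propidium iodide 50 µg/mL in 0.1% sodium citrate plus 0.03% nonidet P-40 for 30 min. DNA content read as single-parameter flow cytometry histograms; phase distribution modelled.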
# [10] = tested on: K562; assay: Cell cycle arrest in human K562 cells assessed as accumulation at S-phase at 3 uM for 24 hrs by propidium iodide staining based flow cytometry (reference value: 47.84%); type: functional; method in brief: as §3
# [11] = tested on: K562; assay: Cell cycle arrest in human K562 cells assessed as accumulation at G2M-phase at 3 uM for 24 hrs by propidium iodide staining based flow cytometry (reference value: 12.89%); type: functional; method in brief: as §3
# [12] = tested on: K562; assay: Cell cycle arrest in human K562 cells assessed as accumulation at G2M-phase at 1 uM for 24 hrs by propidium iodide staining based flow cytometry (reference value: 12.89%); type: functional; method in brief: as §2
# [13] = target: T1, Signal transducer and activator of transcription 5A (Homo sapiens); assay: Inhibition of STAT5 phosphorylation in human K562 cells at 1 uM after 24 hrs by flow cytometry (reference value: 315.56); type: cell-based; method in brief: as §1
# [14] = target: Tubulin (Bos taurus, UniProt Q6B856+Q862L2+Q862F3); assay: Inhibition of bovine brain tubulin polymerization by spectrophotometry
# Method in brief: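 Bovine brain tubulin (10 µM) was pre-incubated with varying compound concentrations in glutamate buffer at 30 °C, then cooled to 0 °C. GTP was added ([…] final) and the mixture warmed to 30 °C. Assembly was followed by turbidity at 350 nm.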
# [15] = species on record: Bos taurus; assay: Inhibition of [3H]colchicine binding to bovine tubulin at 5 uM by DEAE-cellulose filter method
# Method in brief: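 Reaction mixtures contained 1 µM tubulin, 5 µM [3H]colchicine and 5 µM test compound. Result is given as % inhibition of colchicine binding ± SD.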
# [16] = tested on: K562; assay: Cell cycle arrest in human K562 cells assessed as accumulation at G1 phase at 1 uM for 24 hrs by propidium iodide staining based flow cytometry (reference value: 39.27%); type: functional; method in brief: as §2
# [17] = tested on: K562; assay: Cell cycle arrest in human K562 cells assessed as accumulation at S-phase at 1 uM for 24 hrs by propidium iodide staining based flow cytometry (reference value: 47.84%); type: functional; method in brief: as §2
# [18] = tested on: K562; assay: Cell cycle arrest in human K562 cells assessed as accumulation at G2M-phase at 5 uM for 24 hrs by propidium iodide staining based flow cytometry (reference value: 12.89%); type: functional; method in brief: as §2
# [19] = target: T1, Signal transducer and activator of transcription 5A (Homo sapiens); assay: Inhibition of STAT5 phosphorylation in human K562 cells at 5 uM after 24 hrs by flow cytometry (reference value: 315.56); type: cell-based; method in brief: as §1
# [20] = tested on: K562; assay: Cell cycle arrest in human K562 cells assessed as accumulation at G1 phase at 5 uM for 24 hrs by propidium iodide staining based flow cytometry (reference value: 39.27%); type: functional; method in brief: as §2
# [21] = tested on: K562; assay: Cell cycle arrest in human K562 cells assessed as accumulation at S-phase at 5 uM for 24 hrs by propidium iodide staining based flow cytometry (reference value: 47.84%); type: functional; method in brief: as §2
structure (smiles),measurement,setting,value
COc1cc(C(=O)c2oc3ccc(NC(=O)CI)cc3c2C)cc(OC)c1OC,IC50,[1],18 µM
same,AC50,[2],26.8 µM
COc1cc(C(=O)c2cc3cc(NC(=O)CI)ccc3o2)cc(OC)c1OC,Flu intensity,[3],255
same,inhibition,[4],19%
same,IC50,[1],0.6 µM
same,AC50,[2],2.9 µM
same,Activity,[5],39.48%
same,Activity,[6],53.52%
same,Activity,[7],7%
COc1ccc(C(=O)c2oc3ccccc3c2NC(=O)CI)cc1OC,IC50,[1],22 µM
same,AC50,[2],48 µM
COc1cc2oc(C(=O)c3cc(OC)c(OC)c(OC)c3)cc2cc1NC(=O)CI,Flu intensity,[3],225
same,inhibition,[4],29%
same,IC50,[1],0.4 µM
same,AC50,[2],2 µM
same,Activity,[5],43.33%
same,Activity,[6],52.26%
same,Activity,[7],4.41%
COc1ccc2oc(C(=O)c3cc(OC)c(OC)c(OC)c3)c(NC(=O)CI)c2c1,IC50,[1],3.2 µM
same,AC50,[2],7.8 µM
COc1cc(C(=O)c2oc3c(OC)cccc3c2NC(=O)CI)cc(OC)c1OC,IC50,[1],14 µM
same,AC50,[2],24 µM
COc1cc(C(=O)c2sc3cc(C)ccc3c2NC(=O)CI)cc(OC)c1OC,Flu intensity,[8],200
same,IC50,[1],1 µM
same,AC50,[2],4.7 µM
same,Activity,[9],41.47%
same,Activity,[10],27.66%
same,Activity,[11],30.87%
COc1cc(C(=O)c2sc3c(C)cccc3c2NC(=O)CI)cc(OC)c1OC,Activity,[12],2.99%
same,Flu intensity,[13],45.2
same,IC50,[14],1.1 µM
same,inhibition,[15],65%
same,IC50,[1],0.4 µM
same,AC50,[2],2.8 µM
same,Activity,[16],79.88%
same,Activity,[17],17.13%
O=C(CI)Nc1c(C(=O)c2ccccc2)oc2ccccc12,Activity,[18],11.4%
same,Flu intensity,[19],103
same,IC50,[14],> 20 µM
same,IC50,[1],1 µM
same,AC50,[2],5.9 µM
same,Activity,[20],68.32%
same,Activity,[21],20.28%
Cc1ccc(NC(=O)c2ccc(CN3CCN(C)CC3)cc2)cc1Nc1nccc(-c2cccnc2)n1 [IMATINIB],AC50,[2],0.68 µM
COc1ccc(C(=O)c2oc3ccccc3c2NC(=O)CI)cc1,IC50,[1],2.9 µM
same,AC50,[2],6.8 µM
